Experimental data published in ChEMBL document CHEMBL5252540, “3-Aroyl-1,4-diarylpyrroles Inhibit Chronic Myeloid Leukemia Cell Growth through an Interaction with Tubulin” (ACS Med Chem Lett, 2017).
pIC50: −log10 of the molar value. Each block holds one molecule with its values, some of them ahead of it. Calls of active or inactive are those of the source. The calls are words filed in the database; no cut-off is given here.

Tests used:
[1] = test system: MCF7; experiment: Cytotoxicity against human MCF7 cells assessed as cell growth inhibition incubated for 3 days by trypan blue exclusion assay; assay type: functional, cell-based; conditions: MCF7, 72 h
How it was run: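 MCF-7 human breast carcinoma cells; growth inhibition; triplicate experiments.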

[2] = target: Tubulin; experiment: Inhibition of tubulin (unknown origin) polymerization preincubated for 15 mins followed by GTP addition by turbidity based spectrophotometer analysis; assay type: protein-complex assay, Homo sapiens
[3] = target: Tubulin (Homo sapiens) (UniProt P68371+Q9H4B7+P0DPH7+P68366+Q13509+Q71U36+P04350+Q3ZCM7+P07437+P68363+Q9BQE3+Q6PEY2+Q13885+Q9BVA1+Q9BUF5); experiment: Inhibition of [3H]colchicine binding to tubulin (unknown origin) at 5 uM incubated for 10 mins relative to control; assay type: protein-complex assay
[4] = test system: LAMA-84; experiment: Effect on total cofilin protein level in human LAMA-84 cells at 100 nM incubated for 24 hrs by Western blot analysis; assay type: functional, cell-based
[5] = test system: LAMA-84; experiment: Effect on total beta-catenin protein level in human LAMA-84 cells at 100 nM incubated for 24 hrs by Western blot analysis; assay type: functional, cell-based
[6] = target: Bcr/Abl fusion protein (Homo sapiens) (UniProt P00519+P11274); experiment: Inhibition of BCR-ABL phospho-activation in human LAMA-84 cells at 100 nM incubated for 24 hrs by Western blot analysis; assay type: cell-based
How it was run: (§1)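 LAMA84 cells cultured 24 h at 100 nM, alongside IM 100 nM and DMSO controls; lysates analysed by Western immunoblotting for BCR/ABL auto-activation and total E-cadherin.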

[7] = test system: KU812 cell line; experiment: Induction of apoptosis in human KU812 cells assessed as increase in PARP cleavage measured after 24 hrs by Western blot analysis; assay type: functional, cell-based
How it was run: (§2)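 KU812 cells treated for 6 h and 24 h; immunoblotting for p21Cip/WAF1 and PARP cleavage.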

[8] = test system: KU812 cell line; experiment: Induction of cell cycle arrest in human KU812 cells assessed as accumulation of cells at sub-G1 phase incubated for 2 to 8 hrs by RNase/PI staining based flow cytometry analysis relative to control; assay type: functional; conditions: time 2-8 hrs
How it was run: (§3)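 KU812 cells treated with 100 nM versus DMSO vehicle for 2-8 h or 24 h; cell cycle distribution (G2/M, sub-G1) by flow cytometry.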

[9] = test system: LAMA-84; experiment: Antiproliferative activity against human LAMA-84 cells expressing BCR/ABL assessed as cell growth inhibition at 12 nM incubated for 48 hrs by MTT assay relative to control; assay type: functional
How it was run: (§4)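 KU812 or LAMA84 CML blast-crisis cells (BCR/ABL-expressing) exposed to increasing doses for 48 h; proliferation read by MTT assay; triplicate experiments.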

[10] = test system: KYSE-150 cell line; experiment: Cytotoxicity against human KYSE-150 cells assessed as cell growth inhibition incubated for 48 to 96 hrs by celltiter-flor reagent based fluorescence assay; assay type: functional
[11] = test system: HCT-116; experiment: Cytotoxicity against human HCT-116 cells assessed as cell growth inhibition incubated for 48 hrs by MTT assay; assay type: functional, cell-based; conditions: HCT-116, 48 h
[12] = test system: HepG2; experiment: Cytotoxicity against human HepG2 cells assessed as cell growth inhibition incubated for 48 hrs by MTT assay; assay type: functional, cell-based; conditions: HepG2, 48 h
[13] = test system: KU812 cell line; experiment: Antiproliferative activity against human KU812 cells expressing BCR/ABL assessed as cell growth inhibition at 12 nM incubated for 48 hrs by MTT assay relative to control; assay type: functional; how it was run: as §4
[14] = Cytotoxicity against human PBMC cells assessed as reduction in cell viability up to 1 uM incubated for 48 hrs by MTT assay; assay type: toxicity, cell-based
How it was run: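 Peripheral blood mononuclear cells isolated from healthy donors, exposed to compound up to 1 μM for 48 h; viability read by MTT assay; triplicate experiments.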

[15] = test system: KBM5; experiment: Cytotoxicity against imatinib mesylate sensitive human KBM5 cells expressing wild type BCR/ABL assessed as cell growth inhibition; assay type: functional, cell-based
How it was run: (§5)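 Hematopoietic KBM5 cells ectopically expressing IM-sensitive wild-type or IM-resistant T315I BCR/ABL, dosed over a concentration range; growth measured by MTT assay; average IC50 from triplicate experiments.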

[16] = test system: KBM5; experiment: Cytotoxicity against imatinib mesylate resistant human KBM5 cells expressing BCR/ABL T315I mutant assessed as cell growth inhibition; assay type: functional, cell-based; how it was run: as §5
[17] = test system: KBM5; experiment: Induction of apoptosis in imatinib mesylate resistant human KBM5 cells expressing BCR/ABL-T315I mutant assessed as annexin V positive cells incubated for 48 hrs by annexin V-FITC/propidium iodide staining based flow cytometry analysis (reference value: 2.2+/-1.8%); assay type: functional
[18] = test system: KBM5; experiment: Induction of apoptosis in imatinib mesylate sensitive human KBM5 cells expressing wild type BCR/ABL assessed as annexin V positive cells incubated for 48 hrs by annexin V-FITC/propidium iodide staining based flow cytometry analysis (reference value: 2.2+/-1.8%); assay type: functional
[19] = test system: KU812 cell line; experiment: Induction of cell cycle arrest in human KU812 cells assessed as accumulation of cells at G2/M phase incubated for 2 to 8 hrs by RNase/PI staining based flow cytometry analysis (reference value: 35.7+/-[…]); assay type: functional; conditions: time 2-8 hrs
[20] = test system: KU812 cell line; experiment: Induction of cell cycle arrest in human KU812 cells assessed as accumulation of cells at G2/M phase incubated for 24 hrs by RNase/PI staining based flow cytometry analysis relative to control; assay type: functional; how it was run: as §3
[21] = test system: KU812 cell line; experiment: Induction of apoptosis in human KU812 cells assessed as accumulation of cells at sub-G1 phase incubated for 24 hrs by RNase/PI staining based flow cytometry analysis (reference value: 0.4+/-0.8%); assay type: functional
[22] = test system: KU812 cell line; experiment: Induction of apoptosis in human KU812 cells assessed as upregulation of p21 Cip/WAF1 protein expression incubated for 6 hrs by Western blot analysis; assay type: functional, cell-based; how it was run: as §2
[23] = test system: KU812 cell line; experiment: Induction of apoptosis in human KU812 cells assessed as upregulation of p21 Cip/WAF1 protein expression measured after 24 hrs by Western blot analysis; assay type: functional, cell-based; how it was run: as §2
[24] = test system: LAMA-84; experiment: Downregulation of E-cadherin protein level in human LAMA-84 cells at 100 nM incubated for 24 hrs by Western blot analysis; assay type: functional, cell-based; how it was run: as §1
[25] = test system: KU812 cell line; experiment: Antiproliferative activity against human KU812 cells expressing BCR/ABL assessed as cell growth inhibition; assay type: functional, cell-based; how it was run: as §4
[26] = test system: LAMA-84; experiment: Antiproliferative activity against human LAMA-84 cells expressing BCR/ABL assessed as cell growth inhibition; assay type: functional, cell-based; how it was run: as §4
[27] = test system: KU812 cell line; experiment: Induction of morphological changes in human KU812 cells assessed as elongated shape at 100 nM incubated for 16 hrs by immunostaining based phase contrast microscopic analysis; assay type: functional, cell-based
How it was run: (§6)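 KU812 cells treated with 100 nM versus DMSO vehicle; shape examined by phase contrast microscopy with tubulin immunostaining, scoring elongation, multiple centrosomes and failed cytokinesis.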

[28] = test system: KU812 cell line; experiment: Induction of morphological changes in human KU812 cells expressing BCR/ABL assessed as multiple centrosome cells with failed cytokinesis at 100 nM incubated for 16 hrs by immunostaining based phase contrast microscopic analysis; assay type: functional, cell-based; how it was run: as §6
[29] = test system: LAMA-84; experiment: Downregulation of unphosphorylated beta-catenin protein expression in human LAMA-84 cells at 100 nM incubated for 24 hrs by Western blot analysis; assay type: functional, cell-based
[30] = test system: LAMA-84; experiment: Downregulation of phospho cofilin protein expression in human LAMA-84 cells at 100 nM incubated for 24 hrs by Western blot analysis; assay type: functional, cell-based
[31] = test system: KU812 cell line; experiment: Induction of apoptosis in human KU812 cells assessed as appearance of blue-to-cyan fluorescence in nucleus by Hoechst-3258 staining based analysis; assay type: functional, cell-based
How it was run: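 KU812 cells treated with compound versus DMSO control; nuclear morphology by Hoechst-3258 staining, blue-to-cyan fluorescence scored as apoptotic.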

[32] = test system: LAMA-84; experiment: Potentiation of imatinib mesylate induced antiproliferative activity against human LAMA-84 cells assessed as imatinib mesylate IC50 incubated for 48 hrs by MTT assay; assay type: functional, cell-based; conditions: LAMA-84, 48 h
[33] = test system: KBM5; experiment: Potentiation of imatinib mesylate induced apoptosis in human KBM5 cells expressing wild type BCR/ABL assessed as increase in pro-apoptogenic effect at 100 nM incubated for 24 hrs by annexin V-FITC/propidium iodide staining based flow cytometry analysis; assay type: functional, cell-based
How it was run: (§7)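 Annexin V-FITC staining to detect early cell death after 24 h; IM given with or without 100 nM test agent; read by flow cytometry; triplicate experiments.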

[34] = test system: KBM5; experiment: Potentiation of imatinib mesylate induced apoptosis in human KBM5 cells expressing BCR/ABL T315I mutant assessed as increase in pro-apoptogenic effect at 100 nM incubated for 24 hrs by annexin V-FITC/propidium iodide staining based flow cytometry analysis; assay type: functional, cell-based; how it was run: as §7
[35] = test system: KU812 cell line; experiment: Induction of apoptosis in human KU812 cells assessed as upregulation of caspase-3 activation by flow cytometry; conditions: time 0-24 hrs, TDE = time-dependent effect

Bcr/Abl fusion protein (Homo sapiens), sequence (P00519 whole entry, looked up, the tested form may be a part): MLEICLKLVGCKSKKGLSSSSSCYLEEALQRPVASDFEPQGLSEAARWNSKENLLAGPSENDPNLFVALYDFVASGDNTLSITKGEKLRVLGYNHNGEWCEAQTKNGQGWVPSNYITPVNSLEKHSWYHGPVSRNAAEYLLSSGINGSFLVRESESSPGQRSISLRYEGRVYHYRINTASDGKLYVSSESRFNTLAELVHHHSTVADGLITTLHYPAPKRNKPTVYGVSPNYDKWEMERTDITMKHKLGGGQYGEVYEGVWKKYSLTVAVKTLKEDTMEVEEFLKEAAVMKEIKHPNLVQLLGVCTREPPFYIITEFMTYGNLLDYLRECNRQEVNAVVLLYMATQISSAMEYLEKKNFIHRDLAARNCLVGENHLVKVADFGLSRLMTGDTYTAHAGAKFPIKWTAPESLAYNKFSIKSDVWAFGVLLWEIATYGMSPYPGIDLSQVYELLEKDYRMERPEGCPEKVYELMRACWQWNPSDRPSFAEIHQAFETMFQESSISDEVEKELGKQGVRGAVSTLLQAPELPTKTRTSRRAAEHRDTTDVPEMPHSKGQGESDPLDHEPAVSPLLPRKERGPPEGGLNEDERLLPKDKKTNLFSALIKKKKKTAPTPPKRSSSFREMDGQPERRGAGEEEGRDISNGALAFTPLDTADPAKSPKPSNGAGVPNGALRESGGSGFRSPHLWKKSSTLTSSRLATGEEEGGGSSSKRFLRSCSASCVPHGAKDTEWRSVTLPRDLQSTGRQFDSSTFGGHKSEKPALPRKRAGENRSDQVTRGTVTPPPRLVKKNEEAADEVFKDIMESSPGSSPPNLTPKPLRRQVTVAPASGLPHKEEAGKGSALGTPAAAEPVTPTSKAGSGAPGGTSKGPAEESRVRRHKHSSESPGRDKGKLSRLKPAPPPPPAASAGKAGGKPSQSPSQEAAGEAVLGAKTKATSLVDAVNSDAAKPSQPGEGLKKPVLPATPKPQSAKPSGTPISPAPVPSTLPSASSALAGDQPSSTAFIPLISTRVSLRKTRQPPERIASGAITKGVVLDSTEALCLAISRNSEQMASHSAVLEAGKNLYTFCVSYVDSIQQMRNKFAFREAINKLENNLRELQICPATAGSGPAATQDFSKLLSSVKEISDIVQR
Bcr/Abl fusion protein (Homo sapiens), sequence (P11274 whole entry, looked up, the tested form may be a part): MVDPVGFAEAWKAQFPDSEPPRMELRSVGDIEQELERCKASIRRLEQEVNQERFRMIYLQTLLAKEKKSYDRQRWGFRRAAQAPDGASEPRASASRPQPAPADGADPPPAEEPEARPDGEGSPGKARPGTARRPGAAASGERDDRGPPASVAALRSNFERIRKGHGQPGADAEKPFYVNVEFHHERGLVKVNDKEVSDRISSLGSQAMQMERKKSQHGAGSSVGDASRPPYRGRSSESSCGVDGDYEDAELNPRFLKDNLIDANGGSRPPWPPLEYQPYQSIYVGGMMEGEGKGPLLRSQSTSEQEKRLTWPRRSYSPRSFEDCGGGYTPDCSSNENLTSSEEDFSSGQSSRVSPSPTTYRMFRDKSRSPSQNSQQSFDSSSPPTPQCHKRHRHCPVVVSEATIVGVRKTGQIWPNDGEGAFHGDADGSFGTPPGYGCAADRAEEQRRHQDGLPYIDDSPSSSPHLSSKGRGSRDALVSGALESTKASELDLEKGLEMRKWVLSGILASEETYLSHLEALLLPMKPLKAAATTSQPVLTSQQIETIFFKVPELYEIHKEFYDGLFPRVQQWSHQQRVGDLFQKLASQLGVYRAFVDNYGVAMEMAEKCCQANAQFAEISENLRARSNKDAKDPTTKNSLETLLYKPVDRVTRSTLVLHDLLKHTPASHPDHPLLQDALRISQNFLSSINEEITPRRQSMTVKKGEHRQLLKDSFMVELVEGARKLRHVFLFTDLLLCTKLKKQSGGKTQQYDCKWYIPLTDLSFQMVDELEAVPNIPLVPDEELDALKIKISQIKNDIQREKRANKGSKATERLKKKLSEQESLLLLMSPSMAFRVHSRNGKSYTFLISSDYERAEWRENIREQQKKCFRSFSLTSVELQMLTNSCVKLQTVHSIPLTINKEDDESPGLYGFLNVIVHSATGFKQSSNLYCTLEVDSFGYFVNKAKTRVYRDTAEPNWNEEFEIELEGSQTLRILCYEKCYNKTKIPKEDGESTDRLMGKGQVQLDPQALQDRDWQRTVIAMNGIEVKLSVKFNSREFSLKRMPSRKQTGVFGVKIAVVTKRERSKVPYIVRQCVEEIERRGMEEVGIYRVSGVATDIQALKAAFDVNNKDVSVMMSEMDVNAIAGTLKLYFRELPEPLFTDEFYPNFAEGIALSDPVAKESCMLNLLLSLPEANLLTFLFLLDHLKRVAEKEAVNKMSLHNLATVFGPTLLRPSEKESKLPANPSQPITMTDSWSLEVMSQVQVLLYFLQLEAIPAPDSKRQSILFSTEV

SMILES: COc1cc(C(=O)c2cn(-c3cccc(F)c3)cc2-c2ccccc2)cc(OC)c1OC
pIC50 [1]: 6.46
pIC50 [2]: 5.54
inhibition [3]: 42%

SMILES: COc1cc(C(=O)c2cn(-c3ccccc3)cc2-c2ccc(N)cc2)cc(OC)c1OC
Activity [4]: inactive
Activity [5]: inactive
inhibition [6]: inactive
Activity [7]: Active
Activity [8]: <10%
inhibition at 0.012 µM [9]: 50%
inhibition [3]: 81%
pIC50 [10]: 7.70
pIC50 [11]: 7.70
pIC50 [12]: 7.34
inhibition at 0.012 µM [13]: 50%
Activity [14]: Non-Toxic
pIC50 [15]: 7.82
pIC50 [16]: 7.74
Activity [17]: 58.2%
Activity [18]: 62.6%
Activity [19]: 60.3%
Activity [20]: 11.4%
Activity [21]: 75.6%
Activity [22]: Active
Activity [23]: inactive
Activity [24]: Active
pIC50 [25]: 7.92
pIC50 [26]: 7.85
Activity [27]: Active
Activity [28]: Active
Activity [29]: Active
Activity [30]: Active
Activity [31]: Active
pIC50 [32]: > 8.00
Activity [33]: Active
Activity [34]: Active
Activity [35]: Tde

SMILES: COc1cc(C(=O)c2cn(-c3cccc(N)c3)cc2-c2ccccc2)cc(OC)c1OC
pIC50 [1]: 7.13
pIC50 [2]: 5.96
inhibition [3]: 82%

SMILES: COc1cc(C(=O)c2cn(-c3ccccc3F)cc2-c2ccccc2)cc(OC)c1OC
pIC50 [1]: 7.07
pIC50 [2]: 5.70
inhibition [3]: 29%

SMILES: COc1cc(C(=O)c2ccn(-c3cccc(N)c3)c2)cc(OC)c1OC
pIC50 [25]: 7.55
pIC50 [26]: 7.55

SMILES: COc1cc(C(=O)c2cn(-c3ccccc3)cc2-c2cccc(F)c2)cc(OC)c1OC
pIC50 [1]: 7.24
pIC50 [2]: 6.20
inhibition [3]: 53%

Continued by rising pIC50 [2], values first:

pIC50 [2]: 5.66
inhibition [3]: 24%
SMILES: COc1cc(C(=O)c2cn(-c3ccccc3)cc2-c2ccc(C)cc2)cc(OC)c1OC
pIC50 [1]: 6.55

pIC50 [2]: 5.77
inhibition [3]: 82%
SMILES: COc1cc(C(=O)c2cn(-c3cccc(C)c3)cc2-c2ccccc2)cc(OC)c1OC
pIC50 [1]: 6.92
